# Data taken from ChEMBL document CHEMBL1649395, “Synthesis and antibacterial activity of novel ketolides with 11,12-sulfur contained aryl alkyl side chains” (2011).
# Assays:
# Format in all cases: functional
# [1] = test system: Haemophilus influenzae; assay: Antibacterial activity against erythromycin-susceptible Haemophilus influenzae ATCC 49247 by broth microdilution method
# Method in brief: (§1)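 Strains were ATCC reference strains or clinical isolates from China's national antimicrobial resistance surveillance network (MOHNARIN). In vitro activity was measured by broth microdilution following NCCLS recommendations. Results are reported as minimum inhibitory concentration (MIC) in mg/L.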
# [2] = test system: Streptococcus pneumoniae; assay: Antibacterial activity against erythromycin-susceptible Streptococcus pneumoniae 07H252 by broth microdilution method; method in brief: as §1
# [3] = test system: Haemophilus influenzae; assay: Antibacterial activity against erythromycin-susceptible Haemophilus influenzae 07O114 by broth microdilution method; method in brief: as §1
# [4] = test system: Streptococcus pneumoniae; assay: Antibacterial activity against erythromycin-resistant Streptococcus pneumoniae 07P390 by broth microdilution method
# Method in brief: (§2)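 Clinical isolates were supplied by China's Ministry of Health National Antimicrobial Resistance Investigation Net (MOHNARIN). Activity was reported as minimum inhibitory concentration (MIC), determined by broth microdilution following NCCLS recommendations.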
# [5] = test system: Staphylococcus aureus; assay: Antibacterial activity against methicillin-susceptible Staphylococcus aureus ATCC 29213 by broth microdilution method; method in brief: as §1
# [6] = test system: Staphylococcus aureus; assay: Antibacterial activity against methicillin-susceptible Staphylococcus aureus ANS46 by broth microdilution method; method in brief: as §1
# [7] = test system: Haemophilus influenzae; assay: Antibacterial activity against erythromycin-susceptible Haemophilus influenzae 07O394 by broth microdilution method; method in brief: as §1
# [8] = test system: Streptococcus pyogenes; assay: Antibacterial activity against erythromycin-resistant Streptococcus pyogenes 03-233 by broth microdilution method; method in brief: as §2
# [9] = test system: Staphylococcus epidermidis; assay: Antibacterial activity against methicillin-resistant Staphylococcus epidermidis 07R066 by broth microdilution method; method in brief: as §2
# [10] = test system: Streptococcus pneumoniae; assay: Antibacterial activity against erythromycin-susceptible Streptococcus pneumoniae ATCC 49619 by broth microdilution method; method in brief: as §1
# [11] = test system: Streptococcus pyogenes; assay: Antibacterial activity against erythromycin-susceptible Streptococcus pyogenes 07U084 by broth microdilution method; method in brief: as §1
# [12] = test system: Haemophilus influenzae; assay: Antibacterial activity against erythromycin-susceptible Haemophilus influenzae 07O339 by broth microdilution method; method in brief: as §1
# [13] = test system: Streptococcus pneumoniae; assay: Antibacterial activity against erythromycin-resistant Streptococcus pneumoniae 07D201 by broth microdilution method; method in brief: as §2
# [14] = test system: Streptococcus pyogenes; assay: Antibacterial activity against erythromycin-resistant Streptococcus pyogenes 01-533 by broth microdilution method; method in brief: as §2
# [15] = test system: Staphylococcus epidermidis; assay: Antibacterial activity against methicillin-susceptible Staphylococcus epidermidis 07T202 by broth microdilution method; method in brief: as §1
# [16] = test system: Staphylococcus epidermidis; assay: Antibacterial activity against methicillin-resistant Staphylococcus epidermidis 07A066 by broth microdilution method; method in brief: as §2
# [17] = test system: Streptococcus pyogenes; assay: Antibacterial activity against erythromycin-susceptible Streptococcus pyogenes 07U086 by broth microdilution method; method in brief: as §1
# [18] = test system: Staphylococcus epidermidis; assay: Antibacterial activity against methicillin-susceptible Staphylococcus epidermidis 07C134 by broth microdilution method; method in brief: as §2
SMILES,MIC [1],MIC [2],MIC [3],MIC [4],MIC [5],MIC [6],MIC [7],MIC [8],MIC [9],MIC [10],MIC [11],MIC [12],MIC [13],MIC [14],MIC [15],MIC [16],MIC [17],MIC [18]
CC[C@H]1OC(=O)[C@H](C)C(=O)[C@H](C)[C@@H](O[C@@H]2O[C@H](C)C[C@H](N(C)C)[C@H]2O)[C@@](C)(OC)C[C@@H](C)C(=O)[C@H](C)[C@H]2N(CCCSc3nnnn3C)C(=O)O[C@]12C,8 µg/mL,8 µg/mL,8 µg/mL,0.5 µg/mL,0.25 µg/mL,> 32 µg/mL,8 µg/mL,> 32 µg/mL,> 32 µg/mL,0.031 µg/mL,0.062 µg/mL,8 µg/mL,> 32 µg/mL,1 µg/mL,> 32 µg/mL,1 µg/mL,0.062 µg/mL,0.25 µg/mL
CC[C@H]1OC(=O)[C@H](C)C(=O)[C@H](C)[C@@H](O[C@@H]2O[C@H](C)C[C@H](N(C)C)[C@H]2O)[C@@](C)(OC)C[C@@H](C)C(=O)[C@H](C)[C@H]2N(CCCSc3nccc(C)n3)C(=O)O[C@]12C,8 µg/mL,8 µg/mL,8 µg/mL,0.25 µg/mL,0.5 µg/mL,> 32 µg/mL,8 µg/mL,2 µg/mL,0.25 µg/mL,0.062 µg/mL,0.125 µg/mL,8 µg/mL,> 32 µg/mL,2 µg/mL,> 32 µg/mL,0.5 µg/mL,0.125 µg/mL,0.25 µg/mL
CC[C@H]1OC(=O)[C@H](C)C(=O)[C@H](C)[C@@H](O[C@@H]2O[C@H](C)C[C@H](N(C)C)[C@H]2O)[C@@](C)(OC)C[C@@H](C)C(=O)[C@H](C)[C@H]2N(CCCSc3nnnn3-c3ccccc3)C(=O)O[C@]12C,16 µg/mL,1 µg/mL,16 µg/mL,0.5 µg/mL,0.25 µg/mL,> 32 µg/mL,32 µg/mL,> 32 µg/mL,0.25 µg/mL,0.125 µg/mL,0.125 µg/mL,32 µg/mL,> 32 µg/mL,2 µg/mL,> 32 µg/mL,0.5 µg/mL,0.125 µg/mL,0.5 µg/mL
CC[C@H]1OC(=O)[C@H](C)C(=O)[C@H](C)[C@@H](O[C@@H]2O[C@H](C)C[C@H](N(C)C)[C@H]2O)[C@@](C)(OC)C[C@@H](C)C(=O)[C@H](C)[C@H]2N(CCCSc3nc(C)cc(C)n3)C(=O)O[C@]12C,4 µg/mL,2 µg/mL,8 µg/mL,1 µg/mL,0.5 µg/mL,> 32 µg/mL,8 µg/mL,> 32 µg/mL,0.5 µg/mL,0.062 µg/mL,0.125 µg/mL,4 µg/mL,> 32 µg/mL,2 µg/mL,> 32 µg/mL,0.5 µg/mL,0.125 µg/mL,0.5 µg/mL
CC[C@H]1OC(=O)[C@H](C)C(=O)[C@H](C)[C@@H](O[C@@H]2O[C@H](C)C[C@H](N(C)C)[C@H]2O)[C@](C)(OC)C[C@@H](C)C(=O)[C@H](C)[C@H]2N(CCCCn3cnc(-c4cccnc4)c3)C(=O)O[C@]12C [TELITHROMYCIN],4 µg/mL,0.062 µg/mL,4 µg/mL,0.031 µg/mL,0.125 µg/mL,> 16 µg/mL,4 µg/mL,2 µg/mL,0.125 µg/mL,0.031 µg/mL,0.062 µg/mL,4 µg/mL,1 µg/mL,0.25 µg/mL,> 16 µg/mL,0.125 µg/mL,0.062 µg/mL,0.125 µg/mL
CC[C@H]1OC(=O)[C@H](C)[C@@H](O[C@H]2C[C@@](C)(OC)[C@@H](O)[C@H](C)O2)[C@H](C)[C@@H](O[C@@H]2O[C@H](C)C[C@H](N(C)C)[C@H]2O)[C@](C)(OC)C[C@@H](C)C(=O)[C@H](C)[C@@H](O)[C@]1(C)O [CLARITHROMYCIN],4 µg/mL,0.062 µg/mL,4 µg/mL,2 µg/mL,0.25 µg/mL,> 32 µg/mL,8 µg/mL,> 32 µg/mL,0.125 µg/mL,0.031 µg/mL,0.031 µg/mL,8 µg/mL,> 32 µg/mL,2 µg/mL,> 32 µg/mL,8 µg/mL,0.031 µg/mL,0.25 µg/mL
